# PglD inh: PglD (C. jejuni) enzyme inhibition; purified PglD enzyme, DTNB colorimetric CoA detection; inhibition, % at 12.5 µM; hit rate 0.098% among 360,000; AID 602405; in the data active = inhibition above about 16%, passing the limit was not always enough
# S100A4 MyoIIA: blocks human S100A4 binding to myosin IIA peptide | S100A4/TAMRA-MyoIIA peptide fluorescence polarization | inhibition, % at 10.7 µM | hit rate 0.14% among 360,000 | AID 652163;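 active = mean inhibition of at least 70% across replicates, with every replicate also reaching that level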
# Target sequence (P26447 whole entry, looked up): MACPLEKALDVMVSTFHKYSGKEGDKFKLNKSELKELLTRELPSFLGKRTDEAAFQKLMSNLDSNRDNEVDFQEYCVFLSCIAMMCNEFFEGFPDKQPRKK
#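 Material: S100A4 monomer protein / Buffer or medium: 50 mM HEPES pH 7.2, 10 mM CaCl2, 100 mM KCl / Times: 5 min incubation before reading / Benchmarks: neutral control DMSO, positive control TFP / Reagent: labelled myosin peptide probe, 5 nM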
# PDI inh: inhibitors of human protein disulfide isomerase; PDI insulin aggregation turbidity, A650, 90 min; inhibition, % at 10 µM; hit rate 0.052% among 350,000;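 active = mean inhibition across replicates of 30% or more, whatever share of single replicates reach that level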
# ERp5 inh: inhibitors of human ERp5; Q15084; ERp5 insulin aggregation, absorbance 650 nm, 90 min; inhibition, % at 9.99 µM; hit rate 0.05% among 350,000;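 active = mean replicate inhibition above about 25%, with every replicate also reaching it, limit read from the data, passing the limit was not always enough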
# FN deposit inh: fibronectin deposition inhibition. hit rate 0.086% among 350,000. AID 743247. inhibition, % at 12.6 µM. AH1F fibroblasts, Alexa488-fibronectin deposition fluorescence, overnight;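 active = mean inhibition across replicates of 30% or more, regardless of how many single replicates reach that level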;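 note: positive control wells lacked labelled fibronectin entirely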
#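 material = AH1F fibroblast monolayer depositing Alexa488-labelled fibronectin into matrix | amount = 10000 AH1F cells/well | buffer or medium = DMEM plus 2% serum, read in PBS | incubation = 1 h cell adhesion before compound, then overnight fibronectin incubation | detection = fluorescence at 485 nm excitation, 525 nm emission | evaluation = percent inhibition as loss of matrix-bound fibronectin fluorescence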
# RAD54 inh: blocks human RAD54 Holliday junction branch migration; FAM/BHQ fluorescence; inhibition, % at 10.4 µM; hit rate 0.14% among 360,000;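 active = mean normalized replicate activity at least 40 and at least half of replicates scoring 40 or more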;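 note: 0% = median of neutral control wells and 100% = median of positive control wells; inhibitors cause a drop in the FAM fluorescence signal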
# Starred values were filed as active, the others as inactive; ? = inconclusive; nt = not tested or not shown; + = active, no number; ! = a repeat was not active. This is a sample that favours compounds with a hit; in the whole collection about 0.44% have one here.
SMILES,PglD inh,S100A4 MyoIIA,PDI inh,ERp5 inh,FN deposit inh,RAD54 inh
CCN(CC)CCCNc1nc2ccccc2c2nc(-c3ccncc3)nn12,-3,-33,1,-7,-1,109*
O=C(COC(=O)CCc1nc2ccccc2c(=O)[nH]1)Nc1c(Cl)cccc1C(F)(F)F,nt,-12,3,26*,0,nt
CCOc1ccc(NC(=O)c2ccc(CNc3c(NC4CCCCC4)c(=O)c3=O)cc2)cc1,-1,12,-2,4,33*,-2
CC(C)(C)OC(=O)C[C@@H]1C/C=C\C[C@H](CC(=O)N[C@H](CO)Cc2ccccc2)C(=O)N[C@H](Cc2ccccc2)COC1=O,-3,-1,5,-1,-5,-2
CC(C)NC(=O)N1[C@@H](CO)[C@@H](c2ccccc2)C12CN(C(=O)Cc1ccccc1)C2,nt,7,nt,-6,nt,nt
O=C(C[C@@H]1C[C@@H]2c3cc(NC(=O)c4ccc5c(c4)OCO5)ccc3O[C@@H]2[C@@H](CO)O1)NCc1ccc(Oc2ccccc2)cc1,-2,-7,nt,-1,31*,1
O=C(C[n+]1ccc(CCSc2ccc(F)cc2)cc1)c1ccccc1,-12,nt,18,nt,nt,87*
COc1ccc(S(=O)(=O)/N=C2/C=CC(=O)C(C)=C2C)cc1,2,nt,-3,nt,nt,-2
C[C@H](CO)N1C[C@H](C)[C@@H](CN(C)Cc2ccc(C(=O)O)cc2)Oc2ccc(NC(=O)NC3CCCCC3)cc2C1=O,2,5,nt,-2,nt,1
CN(C)c1ccc(C=Cc2nccc3ccccc23)cc1,-2,88*,nt,-4,-18,-29
O=C(NCCc1ccccc1)[C@H]1N[C@H]2c3ccc(-c4ccccc4)c(=O)n3C[C@H]2[C@@H]1CO,3,-12,nt,3,nt,1
O=C(c1ccc([N+](=O)[O-])cc1)N(c1ccccn1)c1ccccn1,nt,-6,-2,5,-15,nt
COc1cc2c(cc1OC)CN(C(=O)[C@H]1[C@@H]3C(=O)O[C@@H](c4ccccc4)[C@@H](c4ccccc4)N3[C@@H](c3ccccc3OCCO)[C@]13C(=O)Nc1ccc(C#CC4=CCCCC4)cc13)CC2,-9,-12,nt,1,nt,-11
CN1CCN(CCCNc2nc3ccccc3c3nc(-c4ccccc4)nn23)CC1,nt,8,8,7,-2,nt
C[C@@H]1CN([C@H](C)CO)C(=O)c2cccc(NC(=O)c3ccc(-c4nccs4)cc3)c2O[C@@H]1CN(C)CC1CC1,-4,-2,nt,-1,1,-1
C/C=C/c1ccc([C@@H]2[C@@H](CO)N(C(=O)C3CC3)C23CN(S(=O)(=O)CC)C3)cc1,nt,-6,nt,-2,1,nt
C[C@H]1CN([C@@H](C)CO)C(=O)CCCn2nncc2CO[C@H]1CN(C)S(=O)(=O)c1ccc2c(c1)OCCCO2,1,117*!,-3,-2,-1,3
COc1cc2c3nnc(-c4ccc(F)cc4)c-3cn(Cc3ccc(C)cc3)c2cc1OC,3,+,-7,4,-3,4
O=C1c2ccccc2COc2ccc(O)cc21,2,nt,5,nt,4,8
O=C(NC(=S)Nc1cccc(NC(=O)c2ccccc2)c1)c1cccc([N+](=O)[O-])c1,-5,nt,32*,nt,3,4
COc1ccc(-c2csc(CCn3nc(C)cc3C)n2)cc1,nt,-2,-3,-3,-1,nt
Cc1nc(S(=O)(=O)N[C@@H]2CCCN(Cc3cccc(OCCO)c3)C2)cn1C,nt,1,nt,2,nt,nt
CN(C)c1ccc(C=c2c3cc([N+](=O)[O-])ccc3n3c2cc(-c2ccccc2)[n+]3C)cc1,nt,98*,1,0,3,nt
CCCCCCCCCCOC(=O)Cn1c(COc2ccccc2)[n+](C)c2ccccc21,-4,2,4,7,5,?
CCCNC(=O)C[C@H]1C[C@H]2c3cc(NS(C)(=O)=O)ccc3O[C@H]2[C@@H](CO)O1,0,-5,nt,27*,-34,5
SMILES,PglD inh,S100A4 MyoIIA,PDI inh,ERp5 inh,FN deposit inh,RAD54 inh
COc1ccc(NC(=O)c2cc(-c3ccc(F)cc3OC(C)C)n[nH]2)cn1,8,-2,13,2,1,6
COc1cccc(CNC(=O)CCc2nnc3ccc(NCCCN4CCCC4=O)nn23)c1,-4,-3,5,-2,30*,-16
O=C(C[C@H]1C=C[C@@H](NC(=O)CC2CC2)[C@H](CO)O1)NCc1ccccc1,nt,19,nt,-1,nt,nt
O=C(C[C@@H]1CC[C@H]2[C@@H](COC[C@H](O)CN2Cc2ccccc2)O1)N[C@@H]1CCN(Cc2ccccc2)C1,-1,-6,nt,-5,-8,-4
O=C(O)c1ccccc1-c1c2cc(I)c(=O)c(I)c-2oc2c(I)c(O)c(I)cc12,-4,+,6,6,-2,-425
CO[C@H]1CC[C@H]2CCN(C)C(=O)[C@@H](C)[C@H](OC)CN(C)C(=O)c3cc(C#N)ccc3OC[C@H]1O2,-1,98*,nt,-1,-8,13

# Compound activity: PubChem BioAssay, Broad Institute
